The other results are listed elsewhere or left out. Activity calls are given as the source filed them.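 The calls were made as follows: active = triplicate mean inhibition exceeding the hit cutoff computed for the primary STAT1 screen (cut at about 35% in these data); inactive = the rest.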
Test: STAT1 signaling inhibitors, confirmation, cell-based, HTS, luciferase reporter (AID 1263);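 also: 0% = DMSO with IFN-gamma and 100% = 300 µM nifuroxazide with IFN-gamma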
Settings: NIH 3T3 STAT1-luciferase reporter, IFN-gamma, luminescence; at 5.5 µM; active compounds read high
How it was run: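 Test system: NIH 3T3 cells carrying a STAT1::luciferase reporter. Times: compound preincubation 1 h, IFN-gamma exposure 4 h, 37 °C, substrate 15 min. Technique: luminescence after luciferase substrate addition. Read-out basis: % inhibition scaled between DMSO and nifuroxazide. Benchmarks: high control 300 µM nifuroxazide, low control DMSO. Replicates: triplicate wells per compound.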

Structure (SMILES)	inhibition
COc1ccc(C(=O)Nc2ccccc2C(=O)N/N=C/c2ccccc2OC)cc1	0.25% (inactive)
C[C@@H]1C[C@@H]2O[C@H]2/C=C\C=C\C(=O)Cc2c(Cl)c(O)cc(O)c2C(=O)O1	61% (active)
COc1ccc(C2CC(c3cccs3)=NN2c2nc(C)c(C(C)=O)s2)cc1OC (stereo not given)	20.8% (inactive)
CCOC(=O)N1CCN(C(=O)C2CCN(c3ncnc4c3sc3cccc(F)c34)CC2)CC1	41.5% (active)
CCOC(=O)C(=CNc1cccc(C)n1)C(=O)OCC	32.5% (inactive)
COC(=O)C1=CN(Cc2ccc(OC)c(OC)c2)C=C(C(=O)OC)C1c1cccs1	38.3% (active)
CCOC(=O)N1CCN(C(=O)CSc2nnc(-c3c[nH]c4ccccc34)n2CCOC)CC1	33.9% (inactive)
NS(=O)(=O)c1cccc(NC(=O)CSc2nc3ccccc3n2-c2ccccc2)c1	31.4% (inactive)
Cc1ccc(C2=Nc3c(ccc4ccccc34)C(c3ccncc3)=NN2)cc1	60.4% (active)
O=C(CCl)N(Cc1cccc([N+](=O)[O-])c1)c1cccc(Cl)c1	33.3% (inactive)

Source: PubChem BioAssay AID1263 (The Scripps Research Institute Molecular Screening Center, 2008)
